From PubChem
GalR3 antag – antagonists of human GalR3 | O60755 | HEK293 GalR3-CNG cAMP membrane potential fluorescence; galR3 body fused to GalR1 C-terminus | inhibition, % at 3 µM | hit rate 0.44% among 360,000 | AID 651719;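 active = inhibition above the screen-wide average plus 3 SD, cut at about 13% in these data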;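 note: forskolin and galanin both at EC90 stimulate the cells; cAMP rise reported by CNG channel membrane potential dye signal; 0% = forskolin plus galanin with DMSO and 100% = forskolin alone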
OX1R antag-1 – antagonists of human orexin 1 receptor (OX1R); OX1R-expressing cells, FRET antagonist read-out; inhibition, % at 6.6 µM; hit rate 1.8% among 330,000; AID 485270; in the data active = inhibition mostly above about 38%, no sharp cut-off; inactive = mostly below about 40%;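 note: 0% = agonist challenge alone and 100% = reference antagonist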
Target sequence (O43613 whole entry, looked up): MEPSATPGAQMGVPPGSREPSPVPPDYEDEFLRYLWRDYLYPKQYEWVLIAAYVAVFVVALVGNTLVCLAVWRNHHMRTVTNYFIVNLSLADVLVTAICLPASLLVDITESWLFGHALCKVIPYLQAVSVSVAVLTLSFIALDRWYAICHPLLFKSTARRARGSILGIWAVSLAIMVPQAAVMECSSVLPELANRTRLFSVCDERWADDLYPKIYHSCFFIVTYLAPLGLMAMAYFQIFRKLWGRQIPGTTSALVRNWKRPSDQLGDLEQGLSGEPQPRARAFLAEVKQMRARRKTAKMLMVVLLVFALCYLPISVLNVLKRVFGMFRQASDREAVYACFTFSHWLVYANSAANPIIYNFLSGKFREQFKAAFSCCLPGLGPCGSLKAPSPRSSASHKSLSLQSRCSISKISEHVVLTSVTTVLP
OX1R antag-2 – human HCRTR1 antagonism. hit rate 0.43% among 330,000. CHO/OX1R cells, Fluo-8 calcium fluorescence, orexin A. O43613. inhibition, % at 5 µM;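 active = inhibition above its plate's threshold, mean inhibition of all tested compounds on the plate plus 3 SD, cut at about 37% in these data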;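 note: 0% = orexin A challenge wells and 100% = SB-334867-A antagonist wells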
GPR7 antagonist – blocks human GPR7 receptor signaling. hit rate 1.1% among 290,000. AID 1861. P48145. GPR7-expressing cells, fluorescence antagonist assay. inhibition, % at 4.4 µM; in the data active = inhibition above about 16%, passing the limit was not always enough;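 note: cells stimulated with the agonist NPW; 0% = agonist with vehicle and 100% = vehicle without agonist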
CHO parental Ca – signal in parental CHO cells, OX1R antagonist counter-screen; parental CHO-K1, ATP-induced calcium, Fluo-8 fluorescence; inhibition, % at 5.6 µM; hit rate 0.63% among 330,000;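 active = inhibition above that plate's mean sample inhibition plus 3 SD, cut at about 26% in these data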;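 note: 0% = ATP-challenged DMSO wells and 100% = DMSO wells without ATP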
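Material: parental CHO cells / Compound: single nominal dose of 5.6 µM per compound / Signal: Fluo-8 fluorescence / Replicates: singlicate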
OX1R HTRF conf – OX1R (human) antagonism, HTRF confirmed | inhibition, % at 6.6 µM | hit rate 49% among 1,800 | OX1R-expressing cells, HTRF antagonist assay | shares compounds with OX1R antag-1; in the data active = inhibition above about 55%;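 note: CHO cells expressing OX1R stimulated with orexin A at about EC80; 0% = agonist challenge alone and 100% = reference antagonist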
CHO-K1 HTRF cnt – signal in parental CHO-K1 cells, OX1R antagonist counter-screen; shares compounds with OX1R antag-1; HTRF counterscreen; inhibition, % at 6.6 µM; hit rate 48% among 1,800; AID 493232; in the data active = inhibition above about 17%;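 note: 0% = agonist challenge with vehicle and 100% = vehicle alone without agonist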
The depositor's hits bear a star. Rows were chosen to be rich in hits. Some 3.1% of all compounds tested hit in one or more screens of this group.

COc1ccc(NC(=O)CN2C(=O)NC(CC(C)C)C2=O)cc1S(=O)(=O)N1CCOCC1 (stereo unspecified) was read as GalR3 antag 5, OX1R antag-1 -4, OX1R antag-2 4 and CHO parental Ca -5.
Screening Cc1noc(C)c1S(=O)(=O)Nc1ccc(O)c2c(=O)cc(-c3ccccc3Cl)oc12 returned GalR3 antag -2, OX1R antag-1 85*, OX1R antag-2 25, CHO parental Ca -7, OX1R HTRF conf 93* and CHO-K1 HTRF cnt 1.
`CC(=O)N1c2ccc(S(=O)(=O)N3CCC(C(=O)N4CCC(C)CC4)CC3)cc2CC1C` (stereo unspecified) gave GalR3 antag -5, OX1R antag-1 13, OX1R antag-2 -45, GPR7 antagonist -2 and CHO parental Ca -14.
For Cc1cc(NC(=O)Cc2cn(C)c3ccccc23)ccc1Nc1cccnc1 the results were GalR3 antag -6.
`N#Cc1cc2c(=O)n3ccccc3nc2n(CCCn2ccnc2)c1=N` gave GalR3 antag 0, OX1R antag-1 82*, OX1R antag-2 -22, GPR7 antagonist 11, CHO parental Ca -4, OX1R HTRF conf 48 and CHO-K1 HTRF cnt 68*.
O=C(NCC1CCN(C(=O)c2ccc([N+](=O)[O-])cc2)CC1)c1ccc([N+](=O)[O-])cc1 was read as GalR3 antag -9, OX1R antag-1 86*, OX1R antag-2 -24, GPR7 antagonist 10, CHO parental Ca -4, OX1R HTRF conf 42 and CHO-K1 HTRF cnt 36*.
For CC(C)(C)OC(=O)N/N=C\c1ccc([N+](=O)[O-])s1 the results were GalR3 antag -3, OX1R antag-1 88*, OX1R antag-2 -12, GPR7 antagonist -5, CHO parental Ca -3, OX1R HTRF conf 38 and CHO-K1 HTRF cnt 44*.
`O=c1sc(Nc2ccccc2)nc2ccsc12` gave GalR3 antag -4, OX1R antag-1 85*, OX1R antag-2 15, GPR7 antagonist -9, CHO parental Ca -15, OX1R HTRF conf 92* and CHO-K1 HTRF cnt 9.
Cc1cc(=O)n2[nH]c(=O)c(N=Nc3ccccc3)c2[nH]1 was read as GalR3 antag -3, OX1R antag-1 126*, OX1R antag-2 -3, GPR7 antagonist -8, CHO parental Ca -5, OX1R HTRF conf 49 and CHO-K1 HTRF cnt 58*.
For Cc1ccnc(N2C(=O)c3ccccc3C2=O)c1 the results were GalR3 antag -9, OX1R antag-1 -9, OX1R antag-2 -8, GPR7 antagonist -8 and CHO parental Ca -4.
O=C(NC1CCCCC1)c1ccc2c(c1)S(=O)(=O)c1ccccc1C2=O was read as GalR3 antag -1, OX1R antag-1 59, OX1R antag-2 -26 and CHO parental Ca -26.
`CCN1C(=O)[C@@H]2[C@@H](c3ccc(-c4ccc(F)cc4)c(OC)c3)N3CCCC[C@@]3(C(=O)OC)[C@@H]2C1=O` gave GalR3 antag -5, OX1R antag-1 82*, OX1R antag-2 -6, CHO parental Ca -41, OX1R HTRF conf 42 and CHO-K1 HTRF cnt -3.
Screening COc1ccccc1NC(=O)COC(=O)c1ccc([N+](=O)[O-])s1 returned GalR3 antag 13*, OX1R antag-1 91*, OX1R antag-2 -13, GPR7 antagonist -16, CHO parental Ca -14, OX1R HTRF conf 37 and CHO-K1 HTRF cnt 48*.
CCCn1c(COc2ccc(C(=O)O)cc2)nc2ccccc21 was read as GalR3 antag -11, OX1R antag-1 8, OX1R antag-2 -5, GPR7 antagonist -11 and CHO parental Ca -12.
For CCC(=O)Nc1ccccc1Nc1cc(C#N)c(C#N)cc1[N+](=O)[O-] the results were GalR3 antag -2, OX1R antag-1 active, OX1R antag-2 -17, CHO parental Ca -20, OX1R HTRF conf 59* and CHO-K1 HTRF cnt 72*.
`Cc1ccc(S(=O)(=O)Cc2ccc(C(=O)NC3CCCCCC3)o2)cc1` gave GalR3 antag -4, OX1R antag-1 4, OX1R antag-2 -14, GPR7 antagonist 3 and CHO parental Ca -26.
For COC(=O)Nc1nn(-c2ccc(C)cc2)c(=O)c(C#N)c1C the results were GalR3 antag -5, OX1R antag-1 137*, OX1R antag-2 1, GPR7 antagonist -6, CHO parental Ca -11, OX1R HTRF conf 56* and CHO-K1 HTRF cnt 68*.
`Cc1ccc(OCCCCNC(C)c2ccccc2)c(C)c1` (stereo unspecified) gave GalR3 antag -9, OX1R antag-1 -6, OX1R antag-2 -28, GPR7 antagonist 6 and CHO parental Ca -16.
For COc1cccc(C(=O)/C(C#N)=N/Nc2cccc(-c3ccnc(C)n3)c2)c1 the results were GalR3 antag 0, OX1R antag-1 77*, OX1R antag-2 -13, GPR7 antagonist -9, CHO parental Ca -2, OX1R HTRF conf 50 and CHO-K1 HTRF cnt 18*.
`CCN(CC)C(=O)CSc1nc(O)c(Cc2ccccc2)c(=O)n1-c1ccc(C)cc1` gave GalR3 antag 2, OX1R antag-1 13, OX1R antag-2 -4, GPR7 antagonist -18 and CHO parental Ca 2.
For COCCCn1c(=N)c(C(N)=S)cc2c(=O)n3cccc(C)c3nc21 the results were GalR3 antag 1, OX1R antag-1 82*, OX1R antag-2 -10, CHO parental Ca -28, OX1R HTRF conf 39 and CHO-K1 HTRF cnt 49*.
Cc1ccc(-n2[nH]c3c4c(ccc3c2=O)C(=O)c2ccccc2C4=O)cc1 was read as GalR3 antag -4, OX1R antag-1 9, OX1R antag-2 -4, GPR7 antagonist 0 and CHO parental Ca -5.
Screening CCC1(O)C(=O)OCc2c1cc1n(c2=O)Cc2cc3cc(O)ccc3nc2-1 (stereo unspecified) returned GalR3 antag -4.
Cn1c(CN2CCCC2)nc2cc(NC(=O)c3ccc(Cl)cc3)ccc21 was read as GalR3 antag -5, OX1R antag-1 5, OX1R antag-2 -43, GPR7 antagonist -1 and CHO parental Ca -16.
For O=[N+]([O-])c1nn(-c2ccc(Cl)cc2)n(O)c1=NCc1ccncc1 the results were GalR3 antag -6, OX1R antag-1 84*, OX1R antag-2 -21, GPR7 antagonist 8, CHO parental Ca -16, OX1R HTRF conf 41 and CHO-K1 HTRF cnt 54*.
O=C(CN(Cc1ccc(Cl)cc1)C(=O)c1csnn1)NCc1ccc(F)cc1 was read as GalR3 antag -6, OX1R antag-1 25, OX1R antag-2 -28, GPR7 antagonist -6 and CHO parental Ca -19.
`CCC(C)(C(=O)NC1CCCCC1)N(Cc1cccs1)C(=O)CC1NC(=O)NC1=O` (stereo unspecified) gave GalR3 antag -6, OX1R antag-1 1, OX1R antag-2 -9, GPR7 antagonist -9 and CHO parental Ca 3.
`CN(C)S(=O)(=O)c1ccc(C(=O)OCC(=O)Nc2ccccc2OC(F)F)cc1` gave GalR3 antag -4, OX1R antag-1 5, OX1R antag-2 -2, GPR7 antagonist -6 and CHO parental Ca -5.
